From ChEMBL document CHEMBL1144120, “In vitro evaluation of antifungal properties of phenylpropanoids and related compounds acting against dermatophytes” (1999) come the findings set out here.

Assay [1] concerns Trichophyton rubrum. The assay can be described thus: Antifungal activity against Trichophyton rubrum C 113 up to 50 ug/mL by agar dilution method. It counts as functional, organism-based. Summed up:
(§1)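 Dermatophytes were tested by agar dilution on Sabouraud chloramphenicol agar in 96-well plates. DMSO stock solutions were serially two-fold diluted into the medium to give final concentrations of 0.10–50 µg/mL, with DMSO not exceeding 2%. Each well received 5 µL of spore suspension.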

Assay [2] relates to Saccharomyces cerevisiae. The assay can be described thus: Antifungal activity against Saccharomyces cerevisiae ATCC 9763 by agar dilution method. Format: functional, organism-based. A digest of the protocol: (§2)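 Sabouraud chloramphenicol agar dilution in 96-well plates. Strains were grown on Sabouraud chloramphenicol agar slants for 48 h at 30 °C and suspended in sterile distilled water, adjusted to 10^6 viable cells/mL. DMSO stocks were serially two-fold diluted into the agar to give 0.10–50 µg/mL, with DMSO ≤2% final. 5 µL inoculum per well; incubated 24, 48 or 72 h at 30 °C per control growth; MIC recorded.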

For assay [3], the system named is Epidermophyton floccosum. The assay can be described thus: Antifungal activity against Epidermophyton floccosum C 114 up to 50 ug/mL by agar dilution method. Format: functional, organism-based. A digest of the protocol:
as §1
A general note: In agar dilution, organisms are placed on agar that contains the substance at set levels.

For assay [4], the system named is Candida albicans. Put plainly: Antifungal activity against Candida albicans ATCC 10231 by agar dilution method. Format: functional, organism-based. Summed up: as §2
For assay [5], the system named is Trichophyton mentagrophytes. Put plainly: Antifungal activity against Trichophyton mentagrophytes ATCC 9972 up to 50 ug/mL by agar dilution method. Format: functional, organism-based. Summed up: as §1
Assay [6] concerns Cryptococcus neoformans. Put plainly: Antifungal activity against Cryptococcus neoformans ATCC 32264 by agar dilution method. Format: functional, organism-based. A digest of the protocol: as §2
Assay [7] deals with Aspergillus fumigatus. The assay can be described thus: Antifungal activity against Aspergillus fumigatus ATCC 26934 by agar dilution method. Format: functional, organism-based. A digest of the protocol:
as §2

Assay [8] concerns Nannizzia gypsea. The assay can be described thus: Antifungal activity against Microsporum gypseum C 115 up to 50 ug/mL by agar dilution method. It counts as functional, organism-based. A digest of the protocol:
as §1

Assay [9] has as its system Aspergillus flavus. The assay can be described thus: Antifungal activity against Aspergillus flavus ATCC 9170 by agar dilution method. It counts as functional, organism-based. Summed up: as §2
Assay [10] deals with Trichophyton rubrum. Put plainly: Antifungal activity against Trichophyton rubrum C 113 by agar dilution method. Format: functional. A digest of the protocol: as §1
The subject of assay [11] is Aspergillus niger. Put plainly: Antifungal activity against Aspergillus niger ATCC 9029 by agar dilution method. Format: functional, organism-based. A digest of the protocol:
as §2

Assay [12] concerns Trichophyton mentagrophytes. The assay can be described thus: Antifungal activity against Trichophyton mentagrophytes ATCC by agar dilution method. Format: functional. Summed up:
as §1

In assay [13] the test system is Nannizzia gypsea. The assay can be described thus: Antifungal activity against Microsporum gypseum C 115 by agar dilution method. It counts as functional. Summed up:
as §1

The test system of assay [14] is Microsporum canis. Put plainly: Antifungal activity against Microsporum canis C 112 up to 50 ug/mL by agar dilution method. Format: functional, organism-based. A digest of the protocol:
as §1

Assay [15] deals with Epidermophyton floccosum. The assay can be described thus: Antifungal activity against Epidermophyton floccosum C 114 by agar dilution method. It counts as functional. Summed up: as §1
Assay [16] has as its system Microsporum canis. Put plainly: Antifungal activity against Microsporum canis C 112 by agar dilution method. It counts as functional. A digest of the protocol:
as §1

The structures appear in SMILES notation. Converted amounts (≈) assume the structure as drawn. The source made the active and inactive calls. No cut-off for these calls is given here.

The MIC is the least concentration at which growth counts as inhibited. A low value points to a more susceptible organism. For `CCC(O)c1ccc2ccccc2c1` (stereo not drawn), the outcome in assay [1], in assay [2], in assay [3], in [4], in assay [5] and in [6] was inactive. For the same compound, the result in assay [7], in assay [8], in assay [9], in assay [11] and in [14] was inactive. The MIC stood at 40 µg/mL (≈ 215 µM) in [10]; 25 µg/mL (≈ 134 µM) in assay [12]; 40 µg/mL (≈ 215 µM) in assay [13]; 40 µg/mL (≈ 215 µM) in [15]; 50 µg/mL (≈ 268 µM) in [16].
Regarding `COc1ccc([C@H](O)[C@H](C)Br)cc1OC`, the outcome in assay [1], in [2], in assay [3], in assay [4], in assay [5] and in assay [6] was inactive. Besides, the outcome in assay [7], in [8], in assay [9], in [11] and in assay [14] was inactive. Further, the minimal inhibitory concentration (MIC) in assay [10] was > 50 µg/mL; in assay [12], > 50 µg/mL; in assay [13], > 50 µg/mL; in assay [15], 50 µg/mL (≈ 182 µM); in [16], > 50 µg/mL.
Turning to `CC(Cl)C(=O)c1ccc2c(c1)OCO2` (stereo not drawn), the result in assay [1], in assay [2], in assay [3], in [4], in [5] and in assay [6] was inactive. Also, the outcome in assay [7], in assay [8], in assay [9], in assay [11] and in [14] was inactive. The MIC in assay [10] came to 10 µg/mL (≈ 47 µM); in assay [12] it was 25 µg/mL (≈ 118 µM); in assay [13], 12.5 µg/mL (≈ 58.8 µM); in [15], 6.25 µg/mL (≈ 29.4 µM); in assay [16] it was 12.5 µg/mL (≈ 58.8 µM).
`COc1cc(C(=O)C(C)Cl)cc(OC)c1OC` (stereo not drawn): the result in assay [1], in assay [2], in [3], in [4], in assay [5] and in assay [6] was inactive. Also, the outcome in assay [7], in assay [8], in assay [9], in [11] and in [14] was inactive. For the same compound, the MIC came out at 10 µg/mL (≈ 38.7 µM) in assay [10]; 15 µg/mL (≈ 58 µM) in assay [12]; 12.5 µg/mL (≈ 48.3 µM) in assay [13]; 0.5 µg/mL (≈ 1.93 µM) in assay [15]; 6.25 µg/mL (≈ 24.2 µM) in assay [16].
Turning to `CC(C)(C)C(=O)c1ccccc1`, the result in [1], in assay [2], in [3], in [4], in assay [5] and in assay [6] was inactive. For the same compound, the outcome in assay [7], in assay [8], in assay [9], in [11] and in assay [14] was inactive. Further, the MIC is > 50 µg/mL in [10]; > 50 µg/mL in [12]; > 50 µg/mL in assay [13]; 50 µg/mL (≈ 308 µM) in assay [15]; > 50 µg/mL in [16].
`CC(Cl)C(=O)c1ccccc1` (stereo not drawn): the outcome in [1], in assay [2], in assay [3], in [4], in assay [5] and in assay [6] was inactive. Besides, the result in assay [7], in assay [8], in [9], in assay [11] and in assay [14] was inactive. The MIC in assay [10] stood at 12.5 µg/mL (≈ 74.1 µM); in [12], 10 µg/mL (≈ 59.3 µM); in [13] it was 20 µg/mL (≈ 119 µM); in assay [15] it was 15 µg/mL (≈ 89 µM); in [16], 6.25 µg/mL (≈ 37.1 µM).
As to `CCC(O)c1ccc2c(c1)OCO2` (stereo not drawn), the outcome in assay [1], in assay [2], in assay [3], in [4], in assay [5] and in [6] was inactive. Further, the outcome in assay [7], in assay [8], in assay [9], in [11] and in assay [14] was inactive. Further, the MIC in assay [10], in [12], in [13], in assay [15] and in assay [16] was > 50 µg/mL each time.
`CC(C)C(=O)c1ccc2ccccc2c1`: the result in assay [1], in [2], in [3], in [4], in [5] and in assay [6] was inactive. Also, the result in assay [7], in assay [8], in [9], in assay [11] and in [14] was inactive. Besides, the MIC in assay [10] was > 50 µg/mL; in assay [12], 25 µg/mL (≈ 126 µM); in assay [13], 25 µg/mL (≈ 126 µM); in [15], 40 µg/mL (≈ 202 µM); in [16], 40 µg/mL (≈ 202 µM).
